In ChEMBL document CHEMBL1821554, “Synthesis and anticancer activity of chalcone-pyrrolobenzodiazepine conjugates linked via 1,2,3-triazole ring side-armed with alkane spacers” (2011):
Activity calls are given as the source filed them. The rule behind the calls is not given here.

How the values were obtained:
[1] = system: MCF7; assay: Cell cycle arrest in human MCF7 cells assessed as accumulation at G1 phase at 10 uM after 24 hrs using propidium iodide staining based flow cytometric analysis (reference value: 47.64 +/- 1.49 %); assay type: functional
[2] = system: A549; assay: Anticancer activity against human A549 cells by SRB method; assay type: functional
Outline: (§1)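 Growth inhibition over a panel of human cancer lines (lung, ovarian, oral, colon, prostate, cervix, breast). Value is the 50% growth-inhibition concentration, reported as the mean ± standard error of the mean of three determinations.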

[3] = Anticancer activity against human DWD cells by SRB method; assay type: functional; outline: as §1
[4] = system: MCF7; assay: Cytotoxicity against human MCF7 cells assessed as reduction in cell viability at 2 uM after 24 hrs by MTT assay; assay type: functional, cell-based
[5] = system: PC-3; assay: Anticancer activity against human PC3 cells by SRB method; assay type: functional; outline: as §1
[6] = system: MCF7; assay: Cell cycle arrest in human MCF7 cells assessed as accumulation at G0 phase at 10 uM after 24 hrs using propidium iodide staining based flow cytometric analysis (reference value: 1.27 +/- 0.08 %); assay type: functional
[7] = system: MCF7; assay: Cell cycle arrest in human MCF7 cells assessed as accumulation at G0/G1 phase at 4 uM after 24 hrs using propidium iodide staining based flow cytometric analysis; assay type: functional
Outline: (§2)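 MCF-7 cells were seeded at 5 × 10^5 per 60 mm dish and grown for 24 h, then exposed to 4 µM compound for 24 h. Cells were trypsinized, fixed in ice-cold 70% ethanol at 4 °C for 30 min and treated with 1 mg/ml RNase at 37 °C for 30 min. They were stained with propidium iodide/citrate/Triton X-100, and DNA content was read on 20,000 events by flow cytometry. Three independent repeats.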

[8] = system: MCF7; assay: Cell cycle arrest in human MCF7 cells assessed as accumulation at S phase at 10 uM after 24 hrs using propidium iodide staining based flow cytometric analysis (reference value: 12.92 +/- 1 %); assay type: functional
[9] = system: COLO 205; assay: Anticancer activity against human COLO205 cells by SRB method; assay type: functional; outline: as §1
[10] = system: MCF7; assay: Induction of cell cycle arrest at G1 phase in human MCF7 cells at 4 uM after 24 hrs using propidium iodide staining based flow cytometric analysis; assay type: functional; outline: as §2
[11] = system: MCF7; assay: Cell cycle arrest in human MCF7 cells assessed as accumulation at G2/M phase at 10 uM after 24 hrs using propidium iodide staining based flow cytometric analysis (reference value: 38.15 +/- 1.068 %); assay type: functional
[12] = Anticancer activity against human Gurav cells by SRB method; assay type: functional; outline: as §1
[13] = system: MCF7; assay: Anticancer activity against human MCF7 cells by SRB method; assay type: functional; outline: as §1
[14] = system: A2780; assay: Anticancer activity against human A2780 cells by SRB method; assay type: functional; outline: as §1
[15] = system: MCF7; assay: Induction of apoptosis in human MCF7 cells assessed as down regulation of Bcl2 expression at 4 uM after 24 hrs by ELISA; assay type: functional, cell-based
Outline: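 MCF-7 cells were treated with 4 µM compound for 24 h. Lysates were added to Bcl2 antibody-coated wells, followed by biotinylated anti-human Bcl2 monoclonal antibody, and bound Bcl2 was detected with streptavidin-HRP (sandwich ELISA).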

[16] = system: HOP-62; assay: Anticancer activity against human HOP62 cells by SRB method; assay type: functional; outline: as §1
[17] = molecular target: G1/S-specific cyclin-D1 (Homo sapiens) (UniProt P24385); assay: Down regulation of Cyclin D1 promoter activity expressed in human MCF7 cells co-transfected with luciferase gene at 4 uM after 24 hrs by luciferase reporter gene assay; assay type: cell-based
Outline: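 MCF-7 cells were transfected for 24 h with the cyclin D1 promoter (−1745) luciferase construct, which contains an NF-kB site. Cells were then treated with 4 µM compound (final) for a further 24 h, and lysate luciferase was measured by luminometer. Untransfected cells served as negative control and transfected untreated cells as control.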

[18] = system: ZR-75-1; assay: Anticancer activity against human ZR-75-1 cells by SRB method; assay type: functional; outline: as §1
[19] = Down regulation of NF-kappaB activity expressed in human MCF7 cells transfected with NF-kB SEAP plasmid at 4 uM after 24 hrs by chemiluminescence-based luminometric analysis; assay type: cell-based
Outline: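 MCF-7 cells were transiently transfected with the NF-kB SEAP plasmid using lipofectamine 2000. After 24 h, cells were treated with 4 µM compound for 24 h. Lysates were assayed with a chemiluminescent reagent and read by luminometry and by 30 min X-ray film exposure. Transfected untreated cells served as control.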

[20] = system: MCF7; assay: Induction of apoptosis in human MCF7 cells assessed as down regulation of Bcl-xL expression at 4 uM after 24 hrs by Western blot
[21] = system: MCF7; assay: Downregulation of cyclin D1 protein expression in human MCF7 cells at 4 uM after 24 hrs by Western blot analysis; assay type: functional, cell-based
Outline: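 MCF-7 cells at 80% confluency were treated with 4 µM compound for 24 h. Cells were lysed in RIPA buffer with protease inhibitors and protein was quantified by Bradford. 50 µg per lane was run on 12% SDS-PAGE and transferred to PVDF. Blots were probed overnight at 4 °C with rabbit polyclonal anti-cyclin D1, with β-actin as loading control, and detected by chemiluminescence.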

[22] = system: SiHa; assay: Anticancer activity against human SiHa cells by SRB method; assay type: functional; outline: as §1
[23] = system: MCF7; assay: Cytotoxicity against human MCF7 cells assessed as reduction in cell viability at 4 uM after 24 hrs by MTT assay; assay type: functional, cell-based
Outline: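 MCF-7 cells were seeded at 10,000 per well and left overnight, then treated with 4 µM compound for 24 h. MTT was added for 2 h at 37 °C, formazan was solubilized in extraction buffer, and OD was read at 570 nm. Untreated cells served as control. Three independent experiments, SD.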

[24] = system: KB; assay: Anticancer activity against human KB cells by SRB method; assay type: functional; outline: as §1

G1/S-specific cyclin-D1 (Homo sapiens), sequence (P24385 whole entry): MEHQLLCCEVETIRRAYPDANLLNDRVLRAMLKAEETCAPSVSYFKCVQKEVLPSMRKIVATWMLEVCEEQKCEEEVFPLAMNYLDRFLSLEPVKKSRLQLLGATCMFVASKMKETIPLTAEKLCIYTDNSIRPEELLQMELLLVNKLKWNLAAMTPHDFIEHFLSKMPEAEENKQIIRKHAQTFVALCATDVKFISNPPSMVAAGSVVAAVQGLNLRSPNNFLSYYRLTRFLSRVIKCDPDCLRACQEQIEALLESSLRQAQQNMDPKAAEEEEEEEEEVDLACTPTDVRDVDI

| SMILES | GI50 [2] [nM] | GI50 [5] [nM] | GI50 [9] [nM] | GI50 [13] [nM] | GI50 [14] [nM] | Activity [17] | GI50 [24] [nM] | Activity [1] [%] | GI50 [3] [nM] | Activity [4] | Activity [6] [%] | Activity [7] [%] | Activity [8] [%] | Activity [10] | Activity [11] [%] | GI50 [12] [nM] | Activity [15] | GI50 [16] [nM] | GI50 [18] [nM] | GI50 [22] [nM] | also measured |
| --- | --- | --- | --- | --- | --- | --- | --- | --- | --- | --- | --- | --- | --- | --- | --- | --- | --- | --- | --- | --- | --- |
| COc1cc2c(cc1OC)C(=O)N1C[C@@H](n3cc(COc4ccc(/C=C/C(=O)c5ccccc5O)cc4OC)nn3)C[C@H]1C=N2 | 2780 | 2230 | 110 | 2350 | 150 | – | – | 50.9 | 2700 | inactive | 5.19 | 55.24 | 8.71 | Active | 35.19 | 2510 | – | – | – | – | – |
| COc1cc(/C=C/C(=O)c2ccccc2O)ccc1OCCCCn1cc(COc2cc3c(cc2OC)C(=O)N2CCC[C@H]2C=N3)nn1 | < 160 | 130 | – | 140 | 100 | Active | 170 | 77.47 | < 130 | inactive | 10.79 | 89.1 | 4.99 | Active | 7.07 | 120 | Active | 160 | 150 | 140 | Activity [23]: Active; Activity [19]: Active; Activity [20]: Active; Activity [21]: Active |
| COc1cc2c(cc1OCc1ccccc1)N=C[C@@H]1C[C@H](n3cc(COc4ccc(/C=C/C(=O)c5ccccc5O)cc4OC)nn3)CN1C2=O | – | – | – | – | – | – | – | 54.61 | – | inactive | 5.21 | 59.79 | 6.65 | Active | 32.06 | – | – | – | – | – | – |
| COc1cccc2c1C(=O)c1c(O)c3c(c(O)c1C2=O)C[C@@](O)(C(=O)CO)C[C@@H]3O[C@H]1C[C@H](N)[C@H](O)[C@H](C)O1 [DOXORUBICIN] | – | – | 140 | 170 | 160 | – | 170 | – | 100 | – | – | – | – | – | – | 170 | – | 140 | – | 170 | – |
| COc1cc2c(cc1O)N=C[C@@H]1CCCN1C2=O | 160 | 200 | 110 | 170 | 140 | Active | 170 | 61.81 | – | – | 7.62 | 71.1 | 9.67 | – | 20.89 | 160 | Active | 150 | – | 170 | Activity [23]: Active; Activity [19]: Active; Activity [20]: Active; Activity [21]: Active |
| COc1ccc(/C=C/C(=O)c2ccc(O)cc2)cc1O | – | – | – | – | – | – | – | 51.61 | – | – | 10.15 | 64.11 | 6.55 | – | 31.5 | – | – | – | – | – | Activity [23]: Active |

Second part, led by results:

| GI50 [2] [nM] | GI50 [5] [nM] | GI50 [9] [nM] | GI50 [13] [nM] | GI50 [14] [nM] | Activity [17] | GI50 [24] [nM] | SMILES | Activity [1] [%] | GI50 [3] [nM] | Activity [4] | Activity [6] [%] | Activity [7] [%] | Activity [8] [%] | Activity [10] | Activity [11] [%] | GI50 [12] [nM] | Activity [15] | GI50 [16] [nM] | GI50 [18] [nM] | GI50 [22] [nM] | also measured |
| --- | --- | --- | --- | --- | --- | --- | --- | --- | --- | --- | --- | --- | --- | --- | --- | --- | --- | --- | --- | --- | --- |
| 2090 | 190 | 100 | 180 | 150 | Active | – | COc1cc(/C=C/C(=O)c2cc(Cl)ccc2O)ccc1OCCCCCn1cc(COc2cc3c(cc2OC)C(=O)N2CCC[C@H]2C=N3)nn1 | 60.56 | 2300 | inactive | 10.75 | 60.18 | 7.28 | Active | 22.06 | 190 | Active | 2280 | 2020 | – | Activity [19]: Active; Activity [20]: Active; Activity [21]: Active |
| 150 | 160 | – | 160 | 120 | Active | 2030 | COc1cc(/C=C/C(=O)c2ccc(O)cc2)ccc1OCCCn1cc(COc2cc3c(cc2OC)C(=O)N2CCC[C@H]2C=N3)nn1 | 72.51 | 120 | inactive | 13.67 | 87.7 | 6.48 | Active | 7.33 | 130 | Active | 170 | 170 | 180 | Activity [23]: Active; Activity [19]: Active; Activity [20]: Active; Activity [21]: Active |
| 2330 | 2480 | 150 | 2400 | 170 | Active | 2190 | COc1cc(/C=C/C(=O)c2ccccc2O)ccc1OCCCn1cc(COc2cc3c(cc2OC)C(=O)N2CCC[C@H]2C=N3)nn1 | 64.08 | – | inactive | 12.06 | 76.87 | 9.52 | Active | 14.32 | 2310 | Active | 2920 | 2200 | – | Activity [23]: Active; Activity [19]: Active; Activity [20]: Active; Activity [21]: Active |
| 170 | 2040 | 140 | 2100 | 140 | – | 180 | COc1cc(/C=C/C(=O)c2ccccc2O)ccc1OCCCCCn1cc(COc2cc3c(cc2OC)C(=O)N2CCC[C@H]2C=N3)nn1 | 46.39 | 2300 | inactive | 7.81 | 56.23 | 9.89 | Active | 35.88 | 160 | – | 2560 | 170 | 2710 | – |
| < 150 | 150 | 110 | 160 | 110 | – | 160 | COc1cc(/C=C/C(=O)c2ccc(O)cc2)ccc1OCCCCn1cc(COc2cc3c(cc2OC)C(=O)N2CCC[C@H]2C=N3)nn1 | – | < 160 | – | – | – | – | – | – | 130 | – | 190 | 160 | 2520 | – |
| 190 | 160 | < 100 | 160 | 130 | – | 2660 | COc1cc(/C=C/C(=O)c2cc(Cl)ccc2O)ccc1OCCCCn1cc(COc2cc3c(cc2OC)C(=O)N2CCC[C@H]2C=N3)nn1 | 50.63 | < 170 | inactive | 10.51 | 61.38 | 7.74 | Active | 31.07 | 1660 | – | 2500 | 190 | – | – |
